Experimental data: ChEMBL document CHEMBL3779817, “Investigations on the 4-Quinolone-3-carboxylic Acid Motif. 7. Synthesis and Pharmacological Evaluation of 4-Quinolone-3-carboxamides and 4-Hydroxy-2-quinolone-3-carboxamides as High Affinity Cannabinoid Receptor 2 (CB2R) Ligands with Improved Aqueous Solubility” (J Med Chem, 2016)
Converted amounts (≈) assume the structure as drawn.

Experiments:
[1] = biological target: Cannabinoid receptor 1 (Homo sapiens) (UniProt P21554); conditions: HEK293
Homo sapiens = species: Homo sapiens; test: Selectivity index, ratio of Ki for recombinant human CB1 receptor to Ki for recombinant human CB2 receptor
Cannabinoid receptor 2 [2] = biological target: T1, Cannabinoid receptor 2 (Homo sapiens, UniProt P34972); test: Displacement of [3H]-CP-55940 from human recombinant CB2 receptor expressed in HEK293 cells after 90 mins by Competition binding assay; assay type: cell-based
Cannabinoid receptor 2 [3] = biological target: T1, Cannabinoid receptor 2; test: Inverse agonist activity at recombinant human CB2 receptor expressed in CHO-K1 cells assessed as increase in […]-induced cAMP production by luminescence assay relative to AM630; assay type: functional, cell-based
Outline: (§1)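 CHO-K1 cells overexpressing human CB2, 30000 per well, left overnight at 37 °C, 5% CO2, then given compound dose–response with NKH477 (3× solution of 25 μM) to stimulate adenylate cyclase. cAMP read by enzyme-fragment-complementation chemiluminescence; response normalised to NKH477 alone as 100%. Mean ± SEM of two independent experiments in triplicate.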

[4] = Cytotoxicity against mouse NIH/3T3 cells assessed as cell viability after 24 hrs by neutral red uptake test; assay type: cell-based; conditions: NIH3T3, 24 h
[5] = Kinetic solubility in DMSO solution at pH 1.0 after 2 hrs by HPLC-UV analysis; assay type: physicochemical; conditions: read-out: Kinetic_solubility
Cannabinoid receptor 2 [6] = biological target: T1, Cannabinoid receptor 2; test: Inverse agonist activity at recombinant human CB2 receptor expressed in CHO-K1 cells assessed as increase in […]-induced cAMP production by luminescence assay; assay type: functional, cell-based
Outline: as §1

[7] = Kinetic solubility in DMSO solution at pH 7.4 after 2 hrs by HPLC-UV analysis; assay type: physicochemical; conditions: for solubility kinetic at 2 h: DMSO solution, pH 7.4, read-out: Kinetic_solubility; for log(Kinetic_solubility): pH 7.4, 2 h

T1 sequence (P34972 whole entry): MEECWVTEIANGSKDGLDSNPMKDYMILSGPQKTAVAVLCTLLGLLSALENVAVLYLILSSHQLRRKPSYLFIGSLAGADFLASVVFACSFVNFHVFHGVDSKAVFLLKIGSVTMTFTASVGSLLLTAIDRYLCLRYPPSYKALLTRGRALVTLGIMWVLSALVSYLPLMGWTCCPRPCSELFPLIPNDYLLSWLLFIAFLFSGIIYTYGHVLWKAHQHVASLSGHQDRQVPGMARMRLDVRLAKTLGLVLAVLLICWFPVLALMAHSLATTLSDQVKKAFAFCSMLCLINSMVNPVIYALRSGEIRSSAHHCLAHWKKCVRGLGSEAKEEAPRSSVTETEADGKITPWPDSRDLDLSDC
Cannabinoid receptor 1 (Homo sapiens), sequence (P21554 whole entry): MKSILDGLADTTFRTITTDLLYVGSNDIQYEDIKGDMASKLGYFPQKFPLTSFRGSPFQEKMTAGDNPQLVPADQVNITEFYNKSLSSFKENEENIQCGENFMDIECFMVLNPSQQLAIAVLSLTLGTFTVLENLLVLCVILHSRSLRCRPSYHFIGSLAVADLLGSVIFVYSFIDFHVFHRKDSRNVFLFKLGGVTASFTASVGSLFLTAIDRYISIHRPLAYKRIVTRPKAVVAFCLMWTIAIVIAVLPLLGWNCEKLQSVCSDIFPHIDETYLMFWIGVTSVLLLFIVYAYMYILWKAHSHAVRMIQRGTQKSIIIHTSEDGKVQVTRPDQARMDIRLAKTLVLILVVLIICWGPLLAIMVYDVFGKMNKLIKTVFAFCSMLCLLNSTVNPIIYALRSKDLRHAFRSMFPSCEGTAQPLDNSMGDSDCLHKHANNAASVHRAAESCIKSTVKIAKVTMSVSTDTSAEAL

Row | Structure (SMILES) | Kieq [1] | Ratio Ki (Homo sapiens) | Kieq (Cannabinoid receptor 2 [2]) | Efficacy (Cannabinoid receptor 2 [3]) | IC50 [4] | solubility kinetic at 2 h [5] | EC50 (Cannabinoid receptor 2 [6]) | IC50 (Cannabinoid receptor 2 [2]) | solubility kinetic at 2 h [7] | log(Kinetic_solubility) [7]
1 | CCCCCn1cc(C(=O)NC23CC4CC(CC(C4)C2)C3)c(=O)c2cc(-c3ccccc3)ccc21 | > 10000 nM | > 2660 | 3.8 nM | – | – | – | – | – | – | –
2 | CCCCCn1cc(C(=O)NC23CC4CC(CC(C4)C2)C3)c(=O)c2ccccc21 | 42.1 nM | 9 | 4.7 nM | – | – | – | – | – | – | –
3 | COCCOCn1cc(C(=O)NC23CC4CC(CC(C4)C2)C3)c(=O)c2ccc(F)cc21 | > 10000 nM | > 177 | 56 nM | – | – | – | – | – | – | –
4 | O=C(NCC1CCCCC1)c1c(O)c2ccccc2n(CCCCO)c1=O | 829 nM | 20 | 41.3 nM | – | – | – | – | – | – | –
5 | CCCCCn1c(=O)c(C(=O)NCc2ccc(OC)cc2)c(O)c2cc(-c3cccs3)ccc21 | 159 nM | 8 | 19.7 nM | – | – | – | – | – | – | –
6 | CCCCCn1cc(C(=O)NC23CC4CC(CC(C4)C2)C3)c(=O)c2ccc(Sc3ccccc3)cc21 | 5.3 nM | 3.3 | 1.6 nM | – | – | – | – | – | – | –
7 | CCCCCn1c(=O)c(C(=O)NC23CC4CC(CC(C4)C2)C3)c(O)c2ccc(F)cc21 | 1280 nM | 1380 | 0.93 nM | < 50% | 19 µM | 0.17 µg/mL (≈ 0.399 µM) | 0.0179 µM | 0.0035 µM | 1.5 µg/mL (≈ 3.52 µM) | -5.45
8 | O=C(NCc1ccc(F)cc1)c1c(O)c2cc(-c3ccco3)ccc2n(CCCCO)c1=O | 1580 nM | 6 | 253 nM | – | – | – | – | – | – | –
9 | COc1ccc(CNC(=O)c2c(O)c3cc(-c4cccs4)ccc3n(CCCCO)c2=O)cc1 | > 10000 nM | > 4 | 2240 nM | – | – | – | – | – | – | –
10 | CCCCCn1c(=O)c(C(=O)NC23CC4CC(CC(C4)C2)C3)cc2cc(C(C)C)ccc21 | – | – | – | – | 92 µM | – | – | – | – | –
11 | CN(C)CCn1cc(C(=O)NC23CC4CC(CC(C4)C2)C3)c(=O)c2ccc(F)cc21 | 501 nM | 8 | 60 nM | – | 15 µM | 170 µg/mL (≈ 414 µM) | – | – | 5.6 µg/mL (≈ 13.6 µM) | -4.87
12 | CCCCCn1cc(C(=O)NC23CC4CC(CC(C4)C2)C3)c(=O)c2ccc(F)cc21 | 30.5 nM | 38 | 0.8 nM | – | 74 µM | 0.05 µg/mL (≈ 0.122 µM) | – | – | 0.014 µg/mL (≈ 0.0341 µM) | -7.47
13 | CC(C)c1ccc2c(c1)c(=O)c(C(=O)NC13CC4CC(CC(C4)C1)C3)cn2CCN(C)C | > 10000 nM | > 68 | 146 nM | – | 5 µM | 31.5 µg/mL (≈ 72.3 µM) | – | – | 4.5 µg/mL (≈ 10.3 µM) | -4.99
14 | Cc1ccc(Cn2nc(C(=O)N[C@@H]3C(C)(C)[C@@H]4CC[C@@]3(C)C4)cc2-c2ccc(Cl)c(C)c2)cc1 | > 2820 nM | – | – | – | – | – | – | – | – | –
15 | CCCCCn1c(=O)c(C(=O)NC23CC4CC(CC(C4)C2)C3)c(O)c2cc(C(C)C)ccc21 | 1240 nM | 2350 | 0.53 nM | < 50% | 13 µM | 0.02 µg/mL (≈ 0.0444 µM) | 0.0026 µM | 0.0037 µM | 1.9 µg/mL (≈ 4.22 µM) | -5.38
16 | O=C(NC12CC3CC(CC(C3)C1)C2)c1cn(CCN2CCS(=O)(=O)CC2)c2cc(F)ccc2c1=O | 1900 nM | 8 | 246 nM | – | – | – | – | – | – | –
17 | CC(C)c1cc2c(=O)c(C(=O)NC34CC5CC(CC(C5)C3)C4)cn(CCN(C)C)c2cc1F | 717 nM | 63 | 11.4 nM | – | – | 35.5 µg/mL (≈ 78.3 µM) | – | – | 12.1 µg/mL (≈ 26.7 µM) | -4.57
18 | CC(C)c1ccc2c(c1)c(=O)c(C(=O)NC13CC4CC(CC(C4)C1)C3)cn2CCN1CCS(=O)(=O)CC1 | > 10000 nM | > 5 | 1930 nM | – | – | – | – | – | – | –
19 | CCCCCn1c(=O)c(C(=O)NC23CC4CC(CC(C4)C2)C3)c(O)c2cc(C(C)C)c(F)cc21 | > 10000 nM | > 150 | 66.4 nM | – | 13 µM | – | – | – | – | –
20 | CCCCCn1cc(C(=O)NC23CC4CC(CC(C4)C2)C3)c(=O)c2cc(C(C)C)c(F)cc21 | – | – | – | – | 9 µM | – | – | – | – | –
21 | CCCCCn1cc(C(=O)NC23CC4CC(CC(C4)C2)C3)c(=O)c2cc(C(C)C)ccc21 | – | – | – | – | 14 µM | 0.21 µg/mL (≈ 0.483 µM) | – | – | 1 µg/mL (≈ 2.3 µM) | -5.64
22 | CCCCCn1c(=O)c(C(=O)NC23CC4CC(CC(C4)C2)C3)c(O)c2ccccc21 | – | – | – | < 50% | 74 µM | 0.23 µg/mL (≈ 0.563 µM) | 0.0024 µM | 0.002 µM | 1.4 µg/mL (≈ 3.43 µM) | -5.47
23 | CCCCCn1c2c(c(O)c(C(=O)NC34CC5CC(CC(C5)C3)C4)c1=O)CCCC2 | – | – | – | – | 15 µM | 0.1 µg/mL (≈ 0.242 µM) | – | – | 1.3 µg/mL (≈ 3.15 µM) | -5.5
24 | COCCOCn1cc(C(=O)NC23CC4CC(CC(C4)C2)C3)c(=O)c2cc(C(C)C)ccc21 | > 10000 nM | > 20 | 480 nM | – | – | – | – | – | – | –
